Series [1] has as its target Mu-type opioid receptor (Cavia porcellus, UniProt P97266). As to the kind of experiment: Agonist activity at mu opioid receptor in guinea pig ileum. The series is classed as tissue-based. The method in brief:
(§1)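 Binding used rat brain membrane preparations, with MOR labelled by [3H]DAMGO and DOR by [3H]DSLET and read as displacement. Functional MOR activity was measured in isolated guinea pig ileum and DOR activity in isolated mouse vas deferens. Values are means of 3–4 experiments.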

The test system of series [2] is Mus musculus. As to the kind of experiment: Antinociceptive activity in C57Bl6 mouse assessed as maximum possible effect of tail flick latency at 0.5 mg/kg, iv after 180 mins by tail-flick assay. The series is classed as functional. Put shortly: (§2)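 C57Bl6 mice (23–25 g) were dosed intravenously at 0.5 mg/kg. Spinal antinociception was measured by tail-flick latency and expressed as %MPE. The response was tracked over time up to 180 min post-dose to find the time of peak effect.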

The subject of series [3] is Mus musculus. As to the kind of experiment: Antinociceptive activity in C57Bl6 mouse at 0.5 mg/kg, iv by hot plate test. The following applies: TDE = time-dependent effect. More on the design: dose 0.5 mg/kg. Type of series: functional, organism-based. Put shortly: (§3)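 C57Bl6 mice (23–25 g body weight) received a single intravenous dose of 0.5 mg/kg. Supraspinal antinociception was measured by hot plate and expressed as %MPE. Readings were followed over time up to 180 min after dosing to give the time course and the time of peak effect.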

Series [4] has as its system Mus musculus. Kind of series: Antinociceptive activity in C57Bl6 mouse assessed as maximum possible effect at 0.5 mg/kg, iv after 180 mins by hot plate test. Type of series: functional. The method in brief:
as §3
On the technique in general: Thermal pain tests record how soon the animal reacts.

Another series has as its system Plasma. As to the kind of experiment: Drug degradation in human plasma up to 20 hrs. The series is classed as ADME, cell-free.
Series [5] has as its system Mus musculus. As to the kind of experiment: Antinociceptive activity in iv dosed C57Bl6 mouse after 5 to 180 mins by hot plate test. Type of series: functional. Put shortly: (§4)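 Intravenous dosing in C57Bl6 mice (23–25 g), with antinociception monitored up to 180 min by hot plate (supraspinal) or tail-flick (spinal) and expressed as %MPE. ED50 in mg/kg came from standard nonlinear regression of the log dose–response curve.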

Series [6] addresses Delta-type opioid receptor (Mus musculus, UniProt P32300). Kind of series: Agonist activity at delta opioid receptor in mouse vas deferens. Put shortly:
as §1

Series [7] deals with Mus musculus. Kind of series: Antinociceptive activity in C57Bl6 mouse assessed as time of peak effect of tail flick latency at 0.5 mg/kg, iv by tail-flick assay. The series is classed as functional. The method in brief: as §2
Series [8] addresses Mu-type opioid receptor (Rattus norvegicus, UniProt P33535). As to the kind of experiment: Displacement of [3H]DAMGO from mu opioid receptor in rat brain membranes. The series is classed as cell membranes, Membrane. Put shortly: as §1
The subject of series [9] is Mus musculus. Kind of series: Antinociceptive activity in iv dosed C57Bl6 mouse assessed as tail flick latency after 5 to 180 mins by tail-flick assay. The series is classed as functional. Put shortly:
as §4

The test system of series [10] is Mus musculus. As to the kind of experiment: Antinociceptive activity in C57Bl6 mouse assessed as tail flick latency at 0.5 mg/kg, iv by tail-flick assay. Type of series: functional, organism-based. Further details: dose 0.5 mg/kg. The following applies: TDE = time-dependent effect. Put shortly:
as §2

Series [11] has as its target Delta-type opioid receptor (Rattus norvegicus, UniProt P33533). As to the kind of experiment: Displacement of [3H]DSLET from delta opioid receptor in rat brain membranes. The series is classed as cell membranes, Membrane. Put shortly:
as §1
In general terms: Displacement assays read how much labelled ligand stays bound in the presence of the test substance.

Series [12] can be described thus: Half life in human plasma. Type of series: ADME, cell-free.
Series [13] in a line: Half life in rat brain homogenates. Type of series: ADME, tissue-based. The following applies: brain homogenate.
In series [14] the test system is Mus musculus. Kind of series: Antinociceptive activity in C57Bl6 mouse assessed as time of peak effect at 0.5 mg/kg, iv by hot plate test. Type of series: functional. The method in brief: as §3

The structures appear in SMILES notation. Where a SMILES comes first, the peptide text is derived from it. [ ]: non-standard residue; d: D form. The star is where a group is joined. X1 = OC[C@H]1O[C@@H](n2cc(C*)nn2)[C@H](O)[C@@H](O)[C@H]1O; Dmt = Cc1cc(O)cc(C)c1C[C@H](N)C(=O)O A value given as a limit tells only on which side of the number the result lay.

Chain of Delta-type opioid receptor (Mus musculus, UniProt P32300) (P32300 whole entry): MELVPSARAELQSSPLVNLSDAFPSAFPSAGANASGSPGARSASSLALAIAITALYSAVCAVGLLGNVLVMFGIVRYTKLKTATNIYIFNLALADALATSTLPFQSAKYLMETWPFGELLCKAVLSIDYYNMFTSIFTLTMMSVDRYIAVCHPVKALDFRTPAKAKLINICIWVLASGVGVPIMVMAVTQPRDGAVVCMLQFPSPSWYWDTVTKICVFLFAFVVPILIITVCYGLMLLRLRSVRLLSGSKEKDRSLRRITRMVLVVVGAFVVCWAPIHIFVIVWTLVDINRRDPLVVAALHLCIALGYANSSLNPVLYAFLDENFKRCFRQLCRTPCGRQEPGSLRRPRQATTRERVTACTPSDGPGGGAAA
Chain of Mu-type opioid receptor (Rattus norvegicus, UniProt P33535) (P33535 whole entry): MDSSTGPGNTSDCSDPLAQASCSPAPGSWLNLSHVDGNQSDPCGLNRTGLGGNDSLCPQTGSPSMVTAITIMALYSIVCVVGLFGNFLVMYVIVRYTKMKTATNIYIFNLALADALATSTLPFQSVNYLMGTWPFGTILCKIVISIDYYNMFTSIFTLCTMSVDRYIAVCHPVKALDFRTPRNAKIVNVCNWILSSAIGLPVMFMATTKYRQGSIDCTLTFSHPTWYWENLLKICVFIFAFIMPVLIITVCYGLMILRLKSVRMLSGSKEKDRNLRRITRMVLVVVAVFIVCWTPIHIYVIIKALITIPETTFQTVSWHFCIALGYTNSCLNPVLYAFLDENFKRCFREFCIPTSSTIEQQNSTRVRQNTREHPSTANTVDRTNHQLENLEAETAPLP
Chain of Mu-type opioid receptor (Cavia porcellus, UniProt P97266) (P97266 whole entry): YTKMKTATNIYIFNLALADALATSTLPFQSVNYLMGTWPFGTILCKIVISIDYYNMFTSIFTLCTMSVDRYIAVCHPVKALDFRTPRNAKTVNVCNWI
Chain of Delta-type opioid receptor (Rattus norvegicus, UniProt P33533) (P33533 whole entry): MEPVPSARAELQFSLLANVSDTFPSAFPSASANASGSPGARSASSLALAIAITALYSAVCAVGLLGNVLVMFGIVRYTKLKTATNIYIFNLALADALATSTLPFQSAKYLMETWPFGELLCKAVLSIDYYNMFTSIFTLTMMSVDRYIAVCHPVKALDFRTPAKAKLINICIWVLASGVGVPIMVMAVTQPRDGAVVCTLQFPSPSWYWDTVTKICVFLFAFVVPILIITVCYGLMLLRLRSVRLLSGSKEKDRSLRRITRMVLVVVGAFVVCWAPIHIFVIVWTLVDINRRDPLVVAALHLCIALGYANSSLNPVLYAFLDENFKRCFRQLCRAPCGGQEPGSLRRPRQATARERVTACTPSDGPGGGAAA

Broadly, the IC50 is the concentration that gives 50% inhibition. A lower IC50 goes with greater potency in that assay. In general, ED50 refers to the dose that gives a 50% effect, or the effect in half of the subjects. One may read the Ki as the equilibrium dissociation constant of an inhibitor or competing ligand from its target. A high value points to a looser hold on the target. Take `Cc1cc(O)cc(C)c1C[C@H](N)C(=O)N[C@H](CCCNC(=N)N)C(=O)N[C@@H](Cc1ccccc1)C(=O)N[C@@H](Cc1cn([C@@H]2O[C@H](CO)[C@@H](O)[C@H](O)[C@H]2O)nn1)C(N)=O`: the half-inhibitory concentration (IC50) at Mu-type opioid receptor [1] was 1.46 nM; in series [6], 2.75 nM. Also, the MPE with Mus musculus [2] and in the series on Mus musculus [4] was 40% throughout. The Activity entry in the series on Mus musculus [3] is “tde”; in the series with Mus musculus [5], “Dose-dependent effect”; with Mus musculus [9], “Dose-dependent effect”; with Mus musculus [10], “tde”. Further, the Stability entry with Plasma is given as “Stable”. The values for the ED50 in the series with Mus musculus [5] and in the series on Mus musculus [9] were 0.31 mg/kg and 0.34 mg/kg, respectively. The Time with Mus musculus [7] is listed as 60 min. The Ki at Mu-type opioid receptor [8] amounted to 0.203 nM; in [11] it was 11.9 nM.

One may read the half-life as how long it takes for the measured level to halve. With `Cc1cc(O)cc(C)c1C[C@H](N)C(=O)N1CCC[C@H]1C(=O)N[C@@H](Cc1ccccc1)C(=O)N[C@@H](Cc1ccccc1)C(N)=O`, the half-life in series [12] was 53 min; in series [13], 39.5 min.

On to `Cc1cc(O)cc(C)c1C[C@H](N)C(=O)N[C@H](CCCNC(=N)N)C(=O)N[C@@H](Cc1ccccc1)C(=O)N[C@@H](COCc1cn([C@@H]2O[C@H](CO)[C@H](O)[C@H](O)[C@H]2O)nn1)C(N)=O` (H-[Dmt][dR]FS(X1)-NH2), for which the IC50 at Mu-type opioid receptor [1] is 0.35 nM; in series [6], 4.9 nM. The Ki was found to be 0.112 nM at Mu-type opioid receptor [8] and 6.36 nM in [11].

As to `Cc1cc(O)cc(C)c1C[C@H](N)C(=O)N[C@H](CCCNC(=N)N)C(=O)N[C@@H](Cc1ccccc1)C(=O)N[C@@H](Cc1cn([C@@H]2O[C@H](CO)[C@H](O)[C@H](O)[C@H]2O)nn1)C(N)=O`, the Time in the series on Mus musculus [14] and in the series on Mus musculus [7] was 60 min each time. Moreover, the IC50 at Mu-type opioid receptor [1] was determined as 0.66 nM; in series [6], 1.98 nM. Further, the MPE in the series on Mus musculus [2] and in the series with Mus musculus [4] was 40% each time. Also, the Activity result with Mus musculus [3] is “tde”; with Mus musculus [5], “Dose-dependent effect”; in the series with Mus musculus [9], “Dose-dependent effect”; with Mus musculus [10], “tde”. Moreover, the Stability entry with Plasma is “Stable”. The ED50 came to 0.4 mg/kg in the series on Mus musculus [5] and 0.27 mg/kg with Mus musculus [9]. Besides, the Ki amounted to 0.222 nM on Mu-type opioid receptor [8] and 15.6 nM in series [11].

As to `N=C(N)NCCC[C@@H](NC(=O)[C@@H](N)Cc1ccc(OCc2cn([C@@H]3O[C@H](CO)[C@H](O)[C@H](O)[C@H]3O)nn2)cc1)C(=O)N[C@@H](Cc1ccccc1)C(=O)N[C@@H](CCCCN)C(N)=O`, the values for the IC50 (at Mu-type opioid receptor [1]; in series [6]) were 1180 nM and 1990 nM, respectively. The Ki at Mu-type opioid receptor [8] was 38.4 nM; in series [11] it was > 5000 nM.

`NCCCC[C@H](NC(=O)[C@H](Cc1ccccc1)NC(=O)[C@@H](CCCN=C(N)N)NC(=O)[C@@H](N)Cc1ccc(O)cc1)C(N)=O` gave an IC50 on Mu-type opioid receptor [1] of 254 nM.

For `Cc1cc(O)cc(C)c1C[C@H](N)C(=O)N[C@H](CCCNC(=N)N)C(=O)N[C@@H](Cc1ccccc1)C(=O)N[C@@H](CCCCN)C(N)=O`, the MPE with Mus musculus [2] and with Mus musculus [4] was 40% throughout. Moreover, the Activity result is “tde” in the series on Mus musculus [3], “Dose-dependent effect” with Mus musculus [5], “Dose-dependent effect” in the series with Mus musculus [9] and “tde” with Mus musculus [10]. The ED50 was determined as 0.25 mg/kg in the series on Mus musculus [5] and 0.17 mg/kg in the series with Mus musculus [9]. Besides, the Time in the series on Mus musculus [7] is reported as 60 min.

Consider `Cc1cc(O)cc(C)c1C[C@H](N)C(=O)N[C@H](CCCNC(=N)N)C(=O)N[C@@H](Cc1ccccc1)C(=O)N[C@@H](Cc1ccc(OCc2cn([C@@H]3O[C@H](CO)[C@H](O)[C@H](O)[C@H]3O)nn2)cc1)C(N)=O` (H-[Dmt][dR]FY(X1)-NH2), for which the IC50 worked out at 2.3 nM on Mu-type opioid receptor [1] and 6 nM in series [6]. Also, the values for the Ki (on Mu-type opioid receptor [8]; in [11]) were 0.286 nM and 22.2 nM, respectively.

The values are drawn from ChEMBL document CHEMBL3259790, “In Vitro Membrane Permeation Studies and in Vivo Antinociception of Glycosylated Dmt(1)-DALDA Analogues” (ACS Med Chem Lett, 2014).
